The values below come from ChEMBL document CHEMBL4680306, “The 3-D conformational shape of N-naphthyl-cyclopenta[d]pyrimidines affects their potency as microtubule targeting agents and their antitumor activity” (Bioorg Med Chem, 2021).

Experiment [1] is described as follows: Antiproliferative activity against human SK-OV-3 MDR-1-6/6 cells expressing Pgp assessed as decrease in cell growth measured after 48 hrs by SRB method. It is filed as functional. The conditions noted are these: SK-OV-3, 48 h. In general terms: The SRB assay estimates cell density from bound dye.
The nature of experiment [2]: Induction of microtubule depolymerisation in rat A-10 cell line measured after 18 hrs by indirect immunofluorescence method. As to conditions: a10. Summed up:
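Rat A-10 cells, chosen because they arrest in interphase without significant mitotic accumulation, were exposed to compounds for 18 h. Cellular microtubules were then visualized by indirect immunofluorescence. EC50 values come from at least three independent experiments.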

A further experiment has as its system MDA-MB-435. In words: Antiproliferative activity against human MDA-MB-435 cell line assessed as inhibition of cell proliferation measured after 48 hrs by SRB assay. It is filed as functional, cell-based. The conditions noted are these: MDA-MB-435, 48 h. The method, boiled down: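 MDA-MB-435 melanoma cells were assessed by sulforhodamine B assay. IC50 is the mean ± SD of at least three independent experiments, each run in triplicate.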

For experiment [3], the species on record is Bos taurus. Put plainly: Inhibition of [3H]colchicine binding to bovine tubulin at 5 uM measured after 10 mins by scintillation counting. The method, boiled down:
(§1)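 Purified bovine brain tubulin at 1.0 µM was mixed with 5.0 µM [3H]colchicine and inhibitor, plus components that stabilize colchicine binding, in 5% DMSO; tubulin was added last, on ice. Binding ran 10 min at 37 °C and was stopped with ice water. Mixtures were filtered through stacked DEAE-cellulose filters, and bound radiolabel was measured by scintillation counting.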

The species entered for experiment [4] is Bos taurus. Put plainly: Inhibition of [3H]colchicine binding to bovine tubulin at 1 uM measured after 10 mins by scintillation counting. Summed up:
as §1

Experiment [5] in a line: Inhibition of bovine tubulin polymerization assessed as reduction in extent of assembly preincubated for 15 mins followed by addition of reaction mixture measured after 20 mins by turbidimetric assay. Further details: species or system Bos taurus. The method, boiled down:
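After chilling, GTP was added (0.4 mM final). Turbidity at 350 nm was read after a jump from 0 °C to 30 °C.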

A further experiment deals with U-251. In words: Cytotoxicity against human U251 cell line assessed as inhibition of cell growth after 48 hrs by SRB assay. In kind it is functional, cell-based. As to conditions: U-251, 48 h.
The nature of experiment [6]: Relative resistance, ratio of IC50 for antiproliferative activity against human SK-OV-3 MDR-1-6/6 cells expressing Pgp to IC50 antiproliferative activity against human SK-OV-3 cells. In kind it is functional.
In a further experiment the test system is HeLa. In words: Antiproliferative activity against human HeLa cells assessed as decrease in cell growth measured after 48 hrs by SRB method. In kind it is functional, cell-based.
Experiment [7] in a line: Relative resistance, ratio of IC50 for inhibition of beta3 Tubulin (unknown origin) expressed in human HeLa cell line assessed as inhibition of cell proliferation to IC50 antiproliferative activity against human HeLa cells.
In another experiment the test system is SK-OV-3. In words: Antiproliferative activity against human SK-OV-3 cells assessed as decrease in cell growth measured after 48 hrs by SRB method. In kind it is functional, cell-based. As to conditions: SK-OV-3, 48 h.

The structures appear in SMILES notation.

For the compound `COc1ccc(/C=C\c2cc(OC)c(OC)c(OC)c2)cc1O` [COMBRETASTATIN A4], the IC50 in experiment [1] amounted to 6.6 nM. This compound also registered an EC50 in experiment [2] of 13 nM.
In experiment [2], `COc1ccc(N(C)c2nc(C)nc3c2CC(C)C3)cc1` (stereo not drawn) had an EC50 of 282 nM. Further, the IC50 in the experiment with MDA-MB-435 is 25.7 nM.
In the case of `COc1ccc(N(C)c2nc(C)nc3c2CCC3)cc1`, the IC50 came out at 16.4 nM in experiment [1] and 1600 nM in [5]. The inhibition in the experiment listed under Bos taurus [3] is 92%; in the experiment listed under Bos taurus [4], 70%. In experiment [2], this compound yielded an EC50 of 26 nM.
Consider `COc1cccc2cc(N(C)c3ncnc4c3CCC4)ccc12`, for which the IC50 in experiment [1] came out at 74 nM; with U-251 it was 72.5 nM; in the experiment with HeLa, 56.4 nM; with MDA-MB-435, 34 nM; in [5], 1200 nM; in the experiment on SK-OV-3 it was 37 nM. Also, the inhibition stood at 93% in the experiment filed under Bos taurus [3] and 77% in the experiment filed under Bos taurus [4]. Besides, the “Ratio IC50” value in experiment [6] is given as 2; in [7] it was 0.8. In [2], the EC50 amounted to 184 nM.
Consider `COc1cccc2c(N(C)c3nc(C)nc4c3CCC4)cccc12`, for which the IC50 in experiment [1] worked out at 1300 nM; with U-251, 38.9 nM; with HeLa, 1200 nM; in the experiment on MDA-MB-435 it was 820 nM; in the experiment on SK-OV-3, 1200 nM. In addition, the figures for the “Ratio IC50” value in experiment [6] and in experiment [7] were 1.1 and 0.7, respectively. This compound gave a half-maximal effective concentration (EC50) in experiment [2] of 3700 nM.

As usually defined, the IC50 is the point on the concentration scale where inhibition reaches its midpoint. As usually defined, the EC50 is the concentration at which the effect is half-maximal. A low value points to higher potency in that assay. The inhibition is the drop in the measured response relative to a control, in per cent.
